Results pooled from the literature.
Target: Mitogen-activated protein kinase 11 (MAPK11, Homo sapiens, UniProt Q15759)

Compound | assay | setting | endpoint | value
C=CC(=O)N1CCC[C@@H](n2nc(-c3ccc(Oc4ccccc4)cc3)c3c(N)ncnc32)C1 | enzyme activity, inhibitor | 1 µM | inhibition | 2%
Cc1ccc(NC(=O)c2ccnc(C(F)(F)F)c2)cc1-c1cc(OCCO)nc(N2CCOCC2)c1 | binding, competition with immobilised ligand | 1 µM | remaining binding | 34%
C#Cc1cc(-c2cc(Nc3nc(N[C@@H](C)c4ccc(F)cn4)ncc3Cl)n[nH]2)ccc1C=O | enzyme activity, inhibitor | 0.2 µM | inhibition | 21.9%
Cc1cc(O)c(-c2ccc([C@@H](C)CN(C)C)cc2)c2c1[nH]c(=O)c1sccc12 | enzyme activity, inhibitor | 0.1 µM | inhibition | 5.56%
CCCCC(=O)Nc1ccc(-c2ccc3ncn(CCC)c(=O)c3c2)cn1 | binding, competition with immobilised ligand | 0.5 µM | remaining binding | 87%
CC#CC(=O)N1CCC[C@H]1c1nc(-c2ccc(C(=O)Nc3ccccn3)cc2)c2c(N)nccn12 | enzyme activity, inhibitor | 1 µM | inhibition | 0%
CC(C)S(=O)(=O)c1ccc2nccc(Nc3ccc4sc(C5CCCC5)nc4c3)c2c1 | enzyme activity, inhibitor | 1 µM | activity vs control | 108%
CN1CCN(C(=O)c2ccc(NC(=O)Nc3ccc(N(C)c4ccnc(Nc5ccc(CS(C)(=O)=O)cc5)n4)cc3)cc2)CC1 | binding, competition with immobilised ligand | 1 µM | remaining binding | 100%
N#Cc1ccc(NC(=O)Nc2ccccc2)cc1 | cell-free assay, competition with immobilised ligand | 25 µM | remaining binding | 100%
C#Cc1cnc(Nc2ccnc(CO)c2)nc1Nc1ccccc1S(C)(=O)=NC#N (stereo not shown) | cell-free assay | 1 µM | remaining signal | 82%
